In ChEMBL document CHEMBL1147759, “Substituted indanylacetic acids as PPAR-alpha-gamma activators” (Bioorg Med Chem Lett, 2006):

Molecular target: T1, Peroxisome proliferator-activated receptor alpha (Homo sapiens, UniProt Q07869)
T1 sequence (Q07869 whole entry): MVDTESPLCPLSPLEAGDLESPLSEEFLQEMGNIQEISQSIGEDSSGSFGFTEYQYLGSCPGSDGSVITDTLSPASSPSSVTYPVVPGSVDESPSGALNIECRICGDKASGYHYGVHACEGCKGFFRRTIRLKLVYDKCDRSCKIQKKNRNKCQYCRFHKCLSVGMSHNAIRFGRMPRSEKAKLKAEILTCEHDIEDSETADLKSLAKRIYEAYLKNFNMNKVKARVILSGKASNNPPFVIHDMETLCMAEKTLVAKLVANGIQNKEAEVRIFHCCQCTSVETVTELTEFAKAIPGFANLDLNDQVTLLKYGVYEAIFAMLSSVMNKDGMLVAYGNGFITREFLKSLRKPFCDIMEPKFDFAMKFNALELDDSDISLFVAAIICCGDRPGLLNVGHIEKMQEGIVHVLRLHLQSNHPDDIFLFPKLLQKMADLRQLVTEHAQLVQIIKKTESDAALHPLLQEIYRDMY
Assay: Activity against PPAR alpha in human by FRET assay
How it was run: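 Human PPAR-α ligand-binding domain (GST-tagged), incubated with compound, europium-labelled anti-GST antibody, biotinylated CREB-binding protein co-activator and streptavidin-APC. Time-resolved FRET read with excitation at 340 nm and emission at 615 and 640 nm. EC50 taken as the mean of at least three experiments.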

Structure (SMILES)	EC50
CCC(C(=O)O)C1CCc2cc(OCCc3nc(-c4ccc5c(c4)OCO5)oc3C)ccc21 (centres undefined)	354 nM
CCC(C(=O)O)C1CCc2cc(OCCc3nc(-c4ccc(Cl)cc4Cl)oc3C)ccc21 (centres undefined)	5480 nM
CCC(C(=O)O)C1CCc2cc(OCCc3nc(-c4ccccc4F)oc3C)ccc21 (centres undefined)	559 nM
CCC(C(=O)O)C1CCc2cc(OCCc3nc(COc4ccccc4)oc3C)ccc21 (centres undefined)	61 nM
CCC(C(=O)O)C1CCc2cc(OCCc3nc(-c4ccccc4)oc3C)c(-c3ccc(OC)cc3)cc21 (centres undefined)	23 nM
CCC(C(=O)O)C1CCc2cc(OCc3cc(-c4ccccc4)on3)ccc21 (centres undefined)	670 nM
CCC(C(=O)O)C1CCc2cc(OCCc3nc(-c4cccc(OC)c4)oc3C)ccc21 (centres undefined)	254 nM
CCC(C(=O)O)C1CCc2cc(OCc3nc(-c4ccccc4)oc3C)ccc21 (centres undefined)	1220 nM
CCC(C(=O)O)C1CCc2cc(OCCc3nc(-c4ccco4)oc3C)ccc21 (centres undefined)	745 nM
CCC(C(=O)O)C1CCc2cc(OCCc3nc(C4CCCCC4)oc3C)ccc21 (centres undefined)	111 nM
CCC(C(=O)O)C1CCc2cc(OCCc3nc(C4CCCC4)oc3C)ccc21 (centres undefined)	202 nM
CCC(C(=O)O)C1CCc2cc(OCCc3nc(-c4ccc(OC)cc4)oc3C)ccc21 (centres undefined)	199 nM
CCC(C(=O)O)C1CCc2cc(OCCc3nc(-c4ccc5c(c4)OCC5)oc3C)ccc21 (centres undefined)	65 nM
CC[C@H](C(=O)O)[C@@H]1CCc2cc(OCCc3nc(-c4ccccc4)oc3C)ccc21	62 nM
CCC(C(=O)O)C1CCc2cc(OCCc3nc(-c4cc(C)on4)oc3C)ccc21 (centres undefined)	827 nM
CCC(C(=O)O)C1CCc2cc(OCCc3nc(-c4ccccc4)oc3-c3ccccc3)ccc21 (centres undefined)	> 10000 nM
CCC(C(=O)O)C1CCc2cc(OCCc3coc(-c4ccccc4)n3)ccc21 (centres undefined)	383 nM

More lines, now with the values ahead:

EC50	Structure (SMILES)
1130 nM	CCC(C(=O)O)C1CCc2cc(OCCc3nc(-c4ccc(OC)c(OC)c4)oc3C)ccc21 (centres undefined)
46 nM	CCC(C(=O)O)C1CCc2cc(OCCc3nc(-c4ccc(C)c(F)c4)oc3C)ccc21 (centres undefined)
204 nM	CCC(C(=O)O)C1CCc2cc(OCCc3nc(Cc4ccc(F)cc4)oc3C)ccc21 (centres undefined)
327 nM	CCC(C(=O)O)C1CCc2cc(OCCc3nc(-c4ccccc4)oc3C)c(C(C)=O)cc21 (centres undefined)
65 nM	CCC(C(=O)O)C1CCc2cc(OCCc3nc(-c4ccc(C)cc4)oc3C)ccc21 (centres undefined)
181 nM	CCC(C(=O)O)C1CCc2cc(OCCc3nc(-c4ccccc4)oc3C)c(Br)cc21 (centres undefined)
171 nM	CCC(C(=O)O)C1CCc2cc(OCCc3nc(-c4cccc(C(F)(F)F)c4)oc3C)ccc21 (centres undefined)
240 nM	CCC(C(=O)O)C1CCc2cc(OCCc3nc(-c4ccc(C(C)(C)C)cc4)oc3C)ccc21 (centres undefined)
75 nM	CCC(C(=O)O)C1CCc2cc(OCCc3nc(-c4ccc(F)c(C)c4)oc3C)ccc21 (centres undefined)
> 10000 nM	CC[C@@H](C(=O)O)[C@H]1CCc2cc(OCCc3nc(-c4ccc(C)cc4)oc3C)ccc21
109 nM	CCc1ccc(-c2nc(CCOc3ccc4c(c3)CCC4C(CC)C(=O)O)c(C)o2)cc1 (centres undefined)
232 nM	CCC(C(=O)O)C1CCc2cc(OCCCc3nc(-c4ccccc4)oc3C(F)(F)F)ccc21 (centres undefined)
271 nM	CCC(C(=O)O)C1CCc2cc(OCCc3nc(-c4cccc(C)c4)oc3C)ccc21 (centres undefined)
45 nM	CCC(C(=O)O)C1CCc2cc(OCCc3nc(-c4ccccc4)oc3C)c(-c3ccc(Cl)cc3)cc21 (centres undefined)
1520 nM	CC[C@@H](C(=O)O)[C@@H]1CCc2cc(OCCc3nc(-c4ccc(C)cc4)oc3C)ccc21

Molecular target: T2, Peroxisome proliferator-activated receptor gamma (Homo sapiens, UniProt P37231)
T2 sequence (P37231 whole entry): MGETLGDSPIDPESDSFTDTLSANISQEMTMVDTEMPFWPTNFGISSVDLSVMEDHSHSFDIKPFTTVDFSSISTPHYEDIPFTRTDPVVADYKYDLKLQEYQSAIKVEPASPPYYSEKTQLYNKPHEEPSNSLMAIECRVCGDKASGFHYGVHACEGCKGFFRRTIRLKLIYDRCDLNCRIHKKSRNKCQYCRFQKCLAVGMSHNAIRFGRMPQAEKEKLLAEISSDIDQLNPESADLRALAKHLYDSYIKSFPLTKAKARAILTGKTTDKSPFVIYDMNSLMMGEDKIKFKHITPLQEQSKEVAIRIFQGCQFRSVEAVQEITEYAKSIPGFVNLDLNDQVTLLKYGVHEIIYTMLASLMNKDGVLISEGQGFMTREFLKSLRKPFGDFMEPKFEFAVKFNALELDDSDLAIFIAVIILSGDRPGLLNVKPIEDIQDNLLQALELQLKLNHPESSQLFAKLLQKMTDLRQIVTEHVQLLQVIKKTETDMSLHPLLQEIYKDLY
Assay: Activity against PPAR gamma in human by FRET assay

Structure (SMILES)	EC50
CCC(C(=O)O)C1CCc2cc(OCCc3nc(-c4ccc5c(c4)OCO5)oc3C)ccc21 (centres undefined)	14 nM
CCC(C(=O)O)C1CCc2cc(OCCc3nc(-c4ccc(Cl)cc4Cl)oc3C)ccc21 (centres undefined)	738 nM
CCC(C(=O)O)C1CCc2cc(OCCc3nc(-c4ccccc4F)oc3C)ccc21 (centres undefined)	49 nM
CCC(C(=O)O)C1CCc2cc(OCCc3nc(COc4ccccc4)oc3C)ccc21 (centres undefined)	45 nM
CCC(C(=O)O)C1CCc2cc(OCCc3nc(-c4ccccc4)oc3C)c(-c3ccc(OC)cc3)cc21 (centres undefined)	124 nM
CCC(C(=O)O)C1CCc2cc(OCc3cc(-c4ccccc4)on3)ccc21 (centres undefined)	> 10000 nM
CCC(C(=O)O)C1CCc2cc(OCCc3nc(-c4cccc(OC)c4)oc3C)ccc21 (centres undefined)	1 nM
CCC(C(=O)O)C1CCc2cc(OCc3nc(-c4ccccc4)oc3C)ccc21 (centres undefined)	632 nM
CCC(C(=O)O)C1CCc2cc(OCCc3nc(-c4ccco4)oc3C)ccc21 (centres undefined)	396 nM
CCC(C(=O)O)C1CCc2cc(OCCc3nc(C4CCCCC4)oc3C)ccc21 (centres undefined)	136 nM
CCC(C(=O)O)C1CCc2cc(OCCc3nc(C4CCCC4)oc3C)ccc21 (centres undefined)	212 nM
CCC(C(=O)O)C1CCc2cc(OCCc3nc(-c4ccc(OC)cc4)oc3C)ccc21 (centres undefined)	42 nM
CCC(C(=O)O)C1CCc2cc(OCCc3nc(-c4ccc5c(c4)OCC5)oc3C)ccc21 (centres undefined)	6 nM
CC[C@H](C(=O)O)[C@@H]1CCc2cc(OCCc3nc(-c4ccccc4)oc3C)ccc21	6 nM
CCC(C(=O)O)C1CCc2cc(OCCc3nc(-c4cc(C)on4)oc3C)ccc21 (centres undefined)	762 nM
CCC(C(=O)O)C1CCc2cc(OCCc3nc(-c4ccccc4)oc3-c3ccccc3)ccc21 (centres undefined)	617 nM
CCC(C(=O)O)C1CCc2cc(OCCc3coc(-c4ccccc4)n3)ccc21 (centres undefined)	306 nM

Next, values leading:

EC50	Structure (SMILES)
84 nM	CCC(C(=O)O)C1CCc2cc(OCCc3nc(-c4ccc(OC)c(OC)c4)oc3C)ccc21 (centres undefined)
43 nM	CCC(C(=O)O)C1CCc2cc(OCCc3nc(-c4ccc(C)c(F)c4)oc3C)ccc21 (centres undefined)
523 nM	CCC(C(=O)O)C1CCc2cc(OCCc3nc(Cc4ccc(F)cc4)oc3C)ccc21 (centres undefined)
> 10000 nM	CCC(C(=O)O)C1CCc2cc(OCCc3nc(-c4ccccc4)oc3C)c(C(C)=O)cc21 (centres undefined)
45 nM	CCC(C(=O)O)C1CCc2cc(OCCc3nc(-c4ccc(C)cc4)oc3C)ccc21 (centres undefined)
> 10000 nM	CCC(C(=O)O)C1CCc2cc(OCCc3nc(-c4ccccc4)oc3C)c(Br)cc21 (centres undefined)
21 nM	CCC(C(=O)O)C1CCc2cc(OCCc3nc(-c4cccc(C(F)(F)F)c4)oc3C)ccc21 (centres undefined)
19 nM	CCC(C(=O)O)C1CCc2cc(OCCc3nc(-c4ccc(C(C)(C)C)cc4)oc3C)ccc21 (centres undefined)
77 nM	CCC(C(=O)O)C1CCc2cc(OCCc3nc(-c4ccc(F)c(C)c4)oc3C)ccc21 (centres undefined)
> 10000 nM	CC[C@@H](C(=O)O)[C@H]1CCc2cc(OCCc3nc(-c4ccc(C)cc4)oc3C)ccc21
40 nM	CCc1ccc(-c2nc(CCOc3ccc4c(c3)CCC4C(CC)C(=O)O)c(C)o2)cc1 (centres undefined)
> 10000 nM	CCC(C(=O)O)C1CCc2cc(OCCCc3nc(-c4ccccc4)oc3C(F)(F)F)ccc21 (centres undefined)
34 nM	CCC(C(=O)O)C1CCc2cc(OCCc3nc(-c4cccc(C)c4)oc3C)ccc21 (centres undefined)
168 nM	CCC(C(=O)O)C1CCc2cc(OCCc3nc(-c4ccccc4)oc3C)c(-c3ccc(Cl)cc3)cc21 (centres undefined)
> 10000 nM	CC[C@@H](C(=O)O)[C@@H]1CCc2cc(OCCc3nc(-c4ccc(C)cc4)oc3C)ccc21
